For two molecules, Activity results are on record in ChEMBL document CHEMBL1146024, “Synthesis and structure-activity relationships of truncated bisubstrate inhibitors of aminoglycoside 6'-N-acetyltransferases” (J Med Chem, 2006).

Activity calls are given as the source filed them. The rule behind the calls is not given here.

The assay concerns Enterococcus faecium. As to the kind of experiment: Inhibition of Enterococcus faecium C238 growth in presence of kanamycin A. The class given is functional, organism-based. The procedure, abridged: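 Two-dimensional checkerboard MIC assay per NCCLS, in duplicate, in brain heart infusion medium. Test compound in 2-fold dilutions from 8 to 512 µg/mL against kanamycin A at 100-600 µg/mL. Grown at 37 °C for 16 h; growth read at OD625, averaged, normalized to sterility controls and expressed as percent of positive growth controls.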

`CC(=O)CC(=O)OCC(C)(C)[C@@H](O)C(=O)NCCC(=O)NCCSCC(=O)NC[C@H]1O[C@H](O[C@H]2[C@H](O)[C@@H](O)[C@H](N)C[C@@H]2N)[C@H](N)[C@@H](O)[C@@H]1O`: the outcome was Active.

Consider `CC(C)(COC(=O)CC(=O)O)[C@@H](O)C(=O)NCCC(=O)NCCSCC(=O)NC[C@H]1O[C@H](O[C@H]2[C@H](O)[C@@H](O)[C@H](N)C[C@@H]2N)[C@H](N)[C@@H](O)[C@@H]1O`, for which the outcome was inactive.
